CYP2C9 activ – increases human cytochrome P450 2C9 activity | recombinant CYP2C9, luciferin-H conversion, luminescence; hits give high values; factor 1 = untreated enzyme, 0 = blocked | activation factor at 5 µM | 1.4% of 96,000 active | AID 1024;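 active = activation factor of 2 or more for CYP2C9 at a 5 µM dose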
Ecoli tolC – E. coli tolC mutant growth inhibition; E. coli BW25113 tolC mutant growth, OD615; growth inhibition, % at 10 µM (by protocol); 2.2% of 65,000 active; AID 573;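 active = growth inhibition at or above a cutoff equal to the mean over every tested compound plus 3 SD, cut at about 60% in these data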;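 note: growth measured after 20 h incubation at 37 °C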
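signal = optical density read at 615 nm | test system = E. coli ΔtolC::kan strain BW25113 | timing = 20 h compound exposure of bacteria at 37 °C | buffer or medium = LB medium plus 50 µg/mL kanamycin | compound dosing = 10 µM final, single dose | evaluation = % inhibition of E. coli growth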
CYP2C9 inh – human CYP2C9 inhibition; P11712; CYP2C9 Supersomes, luciferin-H conversion, luminescence; inhibition, % at 5 µM; 20% of 96,000 active; AID 777;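 active = blocking of liver enzyme CYP2C9 beyond about 50% at 5 µM, limit read from the data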
Ecoli WT expand – E. coli BW25113 growth inhibition, expanded screen; OD600 absorbance; growth inhibition, % at 100 µM; 0.15% of 98,000 active;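 active = growth inhibition above about 50% at one test dose, limit read from the data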;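 note: growth measured after 20 h incubation at 37 °C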
CYP2C19 activ – increases human CYP2C19 enzyme activity; P33261; recombinant CYP2C19, luciferin-H EGE luminescence; hits give high values; 0 = fully inhibited enzyme, 1 = untreated enzyme; activation factor at 5 µM; 96,000 tested, under 10 active;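 active = activation factor of at least 2 at 5 µM in the primary screen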
Target sequence (P33261 whole entry, looked up): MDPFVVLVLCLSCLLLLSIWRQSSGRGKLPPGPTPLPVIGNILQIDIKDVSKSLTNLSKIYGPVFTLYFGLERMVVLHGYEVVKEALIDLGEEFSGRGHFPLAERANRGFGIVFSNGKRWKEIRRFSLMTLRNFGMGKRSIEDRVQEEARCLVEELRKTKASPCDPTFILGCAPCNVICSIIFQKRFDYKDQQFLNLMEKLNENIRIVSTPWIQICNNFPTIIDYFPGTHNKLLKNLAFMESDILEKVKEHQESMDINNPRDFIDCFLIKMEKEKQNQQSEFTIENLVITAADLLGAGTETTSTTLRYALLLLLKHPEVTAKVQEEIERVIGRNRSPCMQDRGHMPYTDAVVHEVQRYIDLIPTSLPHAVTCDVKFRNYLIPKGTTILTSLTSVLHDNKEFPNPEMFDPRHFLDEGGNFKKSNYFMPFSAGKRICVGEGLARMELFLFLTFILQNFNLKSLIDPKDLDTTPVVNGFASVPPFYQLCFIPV
CYP2C19 inh – blocks human cytochrome P450 2C19; AID 778; CYP2C19 Supersomes, luciferin-H EGE luminescence, 30 min; 21% of 96,000 active; P33261; inhibition, % at 5 µM;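 active = CYP2C19 inhibition above a set limit at 5 µM in the primary screen, cut at about 50% in these data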
Of the large screens only hits and unclear results are named; the others gave an inactive call. An excerpt weighted towards active compounds, which were near 29% of everything screened.

CCOC(=O)C(C)Oc1c(Br)cc(C2NC(=O)NC(C)=C2C(C)=O)cc1OCC (stereo unspecified)	CYP2C9 inh 55, CYP2C19 inh 58 (no result: Ecoli tolC)
Cc1ccc(-c2csc(=S)n2CC(=O)OCC(=O)NC(C)C(C)C)cc1 (stereo unspecified)	CYP2C9 inh 68.6 (no result: Ecoli tolC)
CCn1c(CC(=O)Nc2cccc(OC)c2)nnc1SCC(=O)N1CCN(c2ccccc2)CC1	CYP2C9 inh 59.4
COc1ccc(S(=O)(=O)Cc2ccccc2)cc1N	CYP2C9 activ 2.2, CYP2C19 inh 62
CCN(CC)S(=O)(=O)c1ccc(-c2nnc(SCc3nnc(-c4ccccc4)o3)o2)cc1	none
CCOc1cc(CNC(C)(C)CO)cc(Br)c1OCc1ccc(Cl)cc1Cl	none (no result: Ecoli tolC)
COC(=O)c1ccc(CSc2ncnc3ccccc23)o1	CYP2C19 inh 70
COCCNC(=O)CN(Cc1ccc(Cl)cc1)S(C)(=O)=O	none (no result: Ecoli tolC)
N=c1ncn(CC(O)CO)c2nc(N3CCOCC3)[nH]c12 (stereo unspecified)	none (no result: Ecoli tolC)
Cc1cc(C)cc(N(CC(=O)NC2CCCCC2)C(=O)c2ccc(C)s2)c1	none (no result: Ecoli tolC)
COC(=O)c1c(C(=O)OC)c(-c2ccc(C)cc2)n2c1CS(=O)C2 (stereo unspecified)	none (no result: Ecoli tolC)
CCCCOCCCn1c(-c2ccco2)nc2nc3ccccc3nc21	CYP2C9 inh 52
CCNC(=O)n1nccc1C(C)Oc1cccc(C(F)(F)F)c1 (stereo unspecified)	CYP2C19 inh 56 (no result: Ecoli tolC)
COCCN1Cc2cccc(C(=O)NCc3cccnc3)c2C1=O	CYP2C19 inh 78
Cc1cc(C(=O)CSc2nnc(N)s2)c(C)n1CCc1ccc(Cl)cc1	CYP2C9 inh 79, CYP2C19 inh 89
CC(C)C(c1nnnn1Cc1ccccc1)N1CCN(Cc2ccco2)CC1 (stereo unspecified)	none
CCc1cc(C(=O)O)c(NC(=O)C(c2ccccc2)c2ccccc2)s1	CYP2C9 inh 97.4 (no result: Ecoli tolC)
Cn1cccc1Cc1nnc(SCC(=O)Nc2ccc(F)cc2F)n1-c1ccc(F)cc1	CYP2C9 inh 58, CYP2C19 inh 52
O=C(Nc1ccccc1)c1ccc(F)c(S(=O)(=O)N2CCOCC2)c1	CYP2C9 inh 56, CYP2C19 inh 57
O=S(=O)(Cc1cccc(F)c1)c1c[nH]c2ccccc12	CYP2C9 inh 81, CYP2C19 inh 100
Cn1cc(C(CC(=O)O)C(=O)O)c2ccccc21 (stereo unspecified)	none (no result: Ecoli tolC)
COCCN=C1Sc2nc3c(C)cccc3cc2CN1Cc1ccco1	CYP2C9 inh 57 (no result: Ecoli tolC)
O=C(Oc1ccc(-n2cnnn2)cc1)c1ccco1	none (no result: Ecoli tolC)
Cc1ccc(C)c(NC(=O)Cn2nnc(C(=O)Nc3c(C)cccc3C)c2N)c1	none
CC(C)CNS(=O)(=O)c1ccc(S(=O)(=O)N2CCCN(Cc3ccccc3)C2)cc1	CYP2C19 inh 50
N#CC1=C(Nc2ccccc2)SC=C(c2ccc(F)cc2)N=C1N1CCOCC1	none (no result: Ecoli tolC)
CCCOC(=O)c1ccc(NC(=O)c2cn(CC)c3nc(C)ccc3c2=O)cc1	none (no result: Ecoli tolC)
CCOC(=O)CC1(c2ccccc2)CCOC(C)(C)C1 (stereo unspecified)	CYP2C19 inh 87.4 (no result: Ecoli tolC)
NC(=O)CC(NC(=S)NCc1ccccc1)C(=O)O (stereo unspecified)	none (no result: Ecoli tolC)
Cc1[nH]c2ccccc2c1C(=O)CN1CCC(C(N)=O)(N2CCCCC2)CC1	none
CC(C)(C)n1nnnc1C(c1cccs1)N(Cc1cccnc1)Cc1ccco1 (stereo unspecified)	CYP2C9 inh 83, CYP2C19 inh 86 (no result: Ecoli tolC)
COc1cc(/C=N/n2cnnc2)ccc1OCCOc1ccccc1	CYP2C9 inh 58, CYP2C19 inh 82
COc1ccc(C)cc1NC(=O)CSc1nnc(COc2ccccc2)n1Cc1ccco1	Ecoli tolC 76, CYP2C19 inh 87
CN(C(=O)c1coc(=O)c2ccccc12)c1ccc(F)cc1	CYP2C9 inh 59
CCN(CC)C(=O)C1CCCN(Cc2sccc2C)C1 (stereo unspecified)	none (no result: Ecoli tolC)
c1ccc(CN2CCN(c3nc(-c4ccccc4)nc(-n4ccnc4)n3)CC2)cc1	Ecoli tolC 64.6, CYP2C9 inh 57.2
O=C(O)c1ccccc1C(=O)OCCCCOC(=O)c1ccccc1C(=O)O	none
Cc1cc(S(=O)(=O)Nc2ccc(F)cc2)c(C)s1	CYP2C9 inh 51, CYP2C19 inh 84 (no result: Ecoli tolC)
CCc1ccc(OCc2nnc(NC(=O)c3cccs3)s2)cc1	none (no result: Ecoli tolC)
NC(=O)c1ccc(Br)c(S(=O)(=O)N2CCCCC2)c1	none
CCOC(=O)/C=C1\SCC(=O)N1Cc1ccc(Br)cc1	none (no result: CYP2C9 activ, CYP2C9 inh, CYP2C19 activ, CYP2C19 inh)
O=C(Nc1cnc2sccn2c1=O)c1ccc(Cl)cc1Cl	none (no result: Ecoli tolC)
Oc1ccc2ccccc2c1C1Nc2cccc3cccc(c23)N1	CYP2C9 inh 72.0 (no result: Ecoli tolC)
CC1(C)Cc2c(sc3nc(-c4ccccc4)n(N)c(=O)c23)CO1	none (no result: Ecoli tolC)
Cc1nnc(NC(=O)CSc2nnc(-c3ccc(S(=O)(=O)N4CCCC4)cc3)n2C)s1	none (no result: CYP2C9 activ, CYP2C9 inh, CYP2C19 activ, CYP2C19 inh)
CCCNc1nc(C)nc2c1cnn2CCc1ccccc1	CYP2C19 inh 89 (no result: Ecoli tolC)
CCOC(=O)C(=O)Nc1ccc(S(=O)(=O)N2CCOCC2)cc1OC	none (no result: Ecoli tolC)
O=C(NCCOC(=O)c1ccc(Cl)c(S(=O)(=O)N2CCCCC2)c1)c1ccncc1	CYP2C9 inh 91, CYP2C19 inh 89
Cc1ccc(NC(=O)c2ccc(CNc3c(N4CCOCC4)c(=O)c3=O)cc2)cc1	none (no result: Ecoli tolC)
COc1ccc(OC)c2sc(NC(=O)c3ccc(Cl)s3)nc12	none
CCOC(=O)c1ccc(NC(=O)CC2C(=O)N(c3cccc(OC)c3)C(=O)N2CCOC)cc1 (stereo unspecified)	none
Cn1cccc1Cc1nnc(SCC(=O)NC2CCCCC2)n1CCc1ccccc1	none
COc1ccc(-c2nc(C#N)c(N3CCCCCC3)o2)cc1OC	CYP2C9 inh 52
O=C(CCCCCn1c(=O)[nH]c2ccsc2c1=O)NCc1ccc2c(c1)OCO2	CYP2C9 inh 62.6 (no result: Ecoli tolC)
Oc1oc(-c2ccccc2)nc1C=NCc1ccccc1	CYP2C9 inh 69.2, CYP2C19 inh 78.3 (no result: Ecoli tolC)
CC(OC(=O)CN(C)S(=O)(=O)c1ccc(Cl)cc1)C(=O)Nc1ncc(Cl)cc1Cl (stereo unspecified)	none (no result: Ecoli tolC)
CCc1nnc(NC(=O)CSc2nc(-c3ccc(OC)cc3)ns2)s1	CYP2C9 inh 72
CSc1nnc(Nc2ccccc2C)s1	CYP2C19 inh 68 (no result: Ecoli tolC)
COc1cccc(OC)c1C(=O)N1CCN(Cc2ccccc2C)CC1	CYP2C9 inh 74, CYP2C19 inh 79
COc1ccccc1Nc1ccc(C(=O)NC2CCCCC2)cn1	CYP2C9 activ 2
CCCn1c(NCc2c[nH]c3ccccc23)nc2ccccc21	CYP2C19 inh 71 (no result: Ecoli tolC)
N#CCCN(Cc1cccnc1)C(=O)Nc1cccc(Cl)c1	CYP2C19 inh 94.1
CC(=O)OCC1OC(n2ccc3ccccc32)C(OC(C)=O)C(OC(C)=O)C1OC(C)=O (stereo unspecified)	none (no result: Ecoli tolC)
CCCN(CCC)CC(=O)Nc1cccc2c1OCO2	none (no result: Ecoli tolC)
COc1ccc2nc(Nc3nc(CSc4nnnn4-c4ccccc4)cc(=O)[nH]3)nc(C)c2c1	none (no result: Ecoli tolC)
